The source made the active and inactive calls. No cut-off for these calls is given here.
How the values were obtained:
[1] = biological target: T1, Angiotensin type II receptor (Sus scrofa, UniProt Q2XUH7); test: Displacement of [125I]angiotensin 2 from AT2 receptor in pig uterus membrane after 1.5 hrs by gamma counting; type: cell membranes
T1 sequence (Q2XUH7 whole entry): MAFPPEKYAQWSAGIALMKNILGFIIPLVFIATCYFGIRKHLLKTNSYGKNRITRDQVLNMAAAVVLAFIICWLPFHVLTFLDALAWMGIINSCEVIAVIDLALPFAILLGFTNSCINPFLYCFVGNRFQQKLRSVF

[2] = Displacement of [125I]angiotensin 2 from AT1 receptor in rat liver membrane after 2 hrs by gamma counting; type: cell membranes
Procedure, shortened: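 Rat liver membranes (5 mg original tissue) were incubated with 0.03 nM [125I]Ang II and varied test-compound concentrations. Incubation was 2 h at 25 °C. Bound and free label were separated by filtration on PEI-soaked GF/B filters and bound label was gamma counted. Nonspecific binding was taken with 1 µM Ang II.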

[3] = biological target: T2, CYP3A4 (Homo sapiens, UniProt P08684); test: Inhibition of human recombinant CYP3A4 at 10 uM by spectrofluorimetry; type: ADME
Procedure, shortened: (§1)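 Compounds were tested at 10 µM in duplicate in a spectrofluorometric assay, with 0.25% final methanol and 0.25% final acetonitrile. Fluorescence at t = 0 was subtracted from fluorescence after incubation. Signal was compared with solvent-vehicle controls, and percent of control activity was reported as percent inhibition.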

[4] = biological target: T3, CYP2C9 (Homo sapiens, UniProt P11712); test: Inhibition of human recombinant CYP2C9 at 10 uM by spectrofluorimetry; type: ADME; procedure, shortened: as §1
[5] = Displacement of [125I]angiotensin 2 from rat AT1 receptor expressed in african green monkey COS7 cells after 24 hrs; type: cell-based; conditions: cos-7
[6] = biological target: T4, CYP2B6 (Homo sapiens, UniProt P20813); test: Inhibition of human recombinant CYP2B6 at 10 uM by spectrofluorimetry; type: ADME; procedure, shortened: as §1
T4 sequence (P20813 whole entry): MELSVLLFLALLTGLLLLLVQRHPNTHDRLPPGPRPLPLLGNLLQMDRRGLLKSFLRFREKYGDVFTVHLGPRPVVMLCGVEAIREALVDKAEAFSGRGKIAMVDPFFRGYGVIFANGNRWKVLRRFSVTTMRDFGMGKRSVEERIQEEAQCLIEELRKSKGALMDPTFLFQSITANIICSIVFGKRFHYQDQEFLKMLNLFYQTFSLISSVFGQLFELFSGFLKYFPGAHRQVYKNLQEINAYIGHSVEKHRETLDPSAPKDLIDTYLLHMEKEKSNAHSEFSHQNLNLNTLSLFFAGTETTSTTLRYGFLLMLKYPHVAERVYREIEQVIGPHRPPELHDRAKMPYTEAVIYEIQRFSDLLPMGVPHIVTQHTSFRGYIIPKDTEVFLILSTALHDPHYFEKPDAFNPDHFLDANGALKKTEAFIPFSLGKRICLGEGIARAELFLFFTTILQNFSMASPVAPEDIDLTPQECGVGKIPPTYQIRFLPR

[7] = tested on: NG108-15; test: Agonist activity at AT2 receptor in rat/mouse hybrid NG108-15 cells assessed as induction of neurite growth at 0.1 nM after 3 days by phase contrast microscopy in presence of 1 uM AT2 receptor antagonist PD-123319; type: functional, cell-based
Procedure, shortened: (§2)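 NG108-15 cells (passage 7–30) were grown in DMEM with 10% FBS, HAT and gentamycin at 37 °C in 7% CO2. Cells were stimulated once daily for three days, starting 24 h after plating. When used, PD123,319 (1 µM) was added 30 min before agonist. After 3 days, cells were scored from phase-contrast micrographs: positive meant at least one neurite longer than the cell body, expressed as % of total cells. At least 140 cells were counted in three independent experiments.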

[8] = tested on: NG108-15; test: Cytotoxicity against rat/mouse hybrid NG108-15 cells at 1 uM; type: cell-based; conditions: ng108-15, 1 µM
Procedure, shortened: (§3)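 NG108-15 cells were cultured for three days with test compound at 1 pM to 1 µM. Cell death was then judged by phase-contrast microscopy.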

[9] = biological target: CYP2E1 (Homo sapiens, UniProt P05181); test: Inhibition of human recombinant CYP2E1 at 10 uM by spectrofluorimetry; type: ADME; procedure, shortened: as §1
[10] = biological target: CYP3A5 (Homo sapiens, UniProt P20815); test: Inhibition of human recombinant CYP3A5 at 10 uM by spectrofluorimetry; type: ADME; procedure, shortened: as §1
[11] = tested on: NG108-15; test: Cytotoxicity against rat/mouse hybrid NG108-15 cells up to 1 uM; type: cell-based; procedure, shortened: as §3
[12] = tested on: NG108-15; test: Agonist activity at AT2 receptor in rat/mouse hybrid NG108-15 cells assessed as induction of neurite growth at 100 nM after 3 days by phase contrast microscopy; type: functional, cell-based; conditions: 0.1 nM, in the assay text read “at 0.1 nM” for “at 100 nM”; procedure, shortened: as §2
[13] = tested on: NG108-15; test: Agonist activity at AT2 receptor in rat/mouse hybrid NG108-15 cells assessed as induction of neurite growth at 0.1 nM after 3 days by phase contrast microscopy; type: functional, cell-based; procedure, shortened: as §2
[14] = biological target: CYP2C19 (Homo sapiens, UniProt P33261); test: Inhibition of human recombinant CYP2C19 at 10 uM by spectrofluorimetry; type: ADME; procedure, shortened: as §1
[15] = biological target: T2, CYP3A4; test: Inhibition of CYP3A4 at 10 uM; type: ADME; procedure, shortened: as §1
[16] = biological target: T5, CYP1A2 (Homo sapiens, UniProt P05177); test: Inhibition of human recombinant CYP1A2 at 10 uM by spectrofluorimetry; type: ADME; procedure, shortened: as §1
T5 sequence (P05177 whole entry): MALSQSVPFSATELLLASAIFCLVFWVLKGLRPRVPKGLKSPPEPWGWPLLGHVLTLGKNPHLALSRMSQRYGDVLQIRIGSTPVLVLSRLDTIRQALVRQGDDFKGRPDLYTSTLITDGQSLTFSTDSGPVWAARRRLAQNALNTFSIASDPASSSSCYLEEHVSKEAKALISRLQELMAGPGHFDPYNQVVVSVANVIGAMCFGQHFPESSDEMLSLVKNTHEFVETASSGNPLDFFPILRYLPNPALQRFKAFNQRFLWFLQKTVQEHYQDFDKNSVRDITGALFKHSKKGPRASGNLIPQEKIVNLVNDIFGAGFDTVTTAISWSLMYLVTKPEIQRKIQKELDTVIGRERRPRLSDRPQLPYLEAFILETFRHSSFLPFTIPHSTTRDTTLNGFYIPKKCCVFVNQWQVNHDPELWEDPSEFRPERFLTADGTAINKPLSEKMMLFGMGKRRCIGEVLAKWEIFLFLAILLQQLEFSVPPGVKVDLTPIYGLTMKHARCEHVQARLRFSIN

[17] = biological target: T3, CYP2C9; test: Inhibition of CYP2C9 at 10 uM; type: ADME; procedure, shortened: as §1

CYP2C19, sequence (P33261 whole entry): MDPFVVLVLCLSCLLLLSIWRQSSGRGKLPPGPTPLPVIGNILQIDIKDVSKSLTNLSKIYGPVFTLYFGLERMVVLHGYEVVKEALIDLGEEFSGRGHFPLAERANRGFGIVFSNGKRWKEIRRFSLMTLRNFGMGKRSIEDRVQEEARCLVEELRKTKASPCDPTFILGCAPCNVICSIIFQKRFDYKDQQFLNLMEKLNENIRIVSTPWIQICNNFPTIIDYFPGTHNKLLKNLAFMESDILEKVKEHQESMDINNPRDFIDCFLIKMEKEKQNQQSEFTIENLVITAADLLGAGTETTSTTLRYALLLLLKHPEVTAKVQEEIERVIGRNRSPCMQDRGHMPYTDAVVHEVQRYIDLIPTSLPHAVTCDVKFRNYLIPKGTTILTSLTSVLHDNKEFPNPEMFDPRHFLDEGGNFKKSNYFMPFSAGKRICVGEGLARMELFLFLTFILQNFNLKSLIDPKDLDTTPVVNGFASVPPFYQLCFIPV
CYP3A5, sequence (P20815 whole entry): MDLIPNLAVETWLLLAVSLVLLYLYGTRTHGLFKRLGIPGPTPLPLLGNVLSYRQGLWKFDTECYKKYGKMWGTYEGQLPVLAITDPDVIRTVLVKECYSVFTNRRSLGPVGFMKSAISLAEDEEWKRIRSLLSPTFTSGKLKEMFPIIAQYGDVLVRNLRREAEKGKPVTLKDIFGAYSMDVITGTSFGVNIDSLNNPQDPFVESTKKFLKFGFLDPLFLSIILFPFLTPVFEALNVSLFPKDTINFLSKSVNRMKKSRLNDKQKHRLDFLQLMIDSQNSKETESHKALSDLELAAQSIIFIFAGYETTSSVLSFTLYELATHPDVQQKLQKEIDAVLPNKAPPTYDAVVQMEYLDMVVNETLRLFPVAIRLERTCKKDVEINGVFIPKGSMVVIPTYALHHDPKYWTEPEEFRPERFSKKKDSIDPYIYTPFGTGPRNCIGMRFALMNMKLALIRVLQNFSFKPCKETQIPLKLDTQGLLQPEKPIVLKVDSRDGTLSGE
T2 sequence (P08684 whole entry): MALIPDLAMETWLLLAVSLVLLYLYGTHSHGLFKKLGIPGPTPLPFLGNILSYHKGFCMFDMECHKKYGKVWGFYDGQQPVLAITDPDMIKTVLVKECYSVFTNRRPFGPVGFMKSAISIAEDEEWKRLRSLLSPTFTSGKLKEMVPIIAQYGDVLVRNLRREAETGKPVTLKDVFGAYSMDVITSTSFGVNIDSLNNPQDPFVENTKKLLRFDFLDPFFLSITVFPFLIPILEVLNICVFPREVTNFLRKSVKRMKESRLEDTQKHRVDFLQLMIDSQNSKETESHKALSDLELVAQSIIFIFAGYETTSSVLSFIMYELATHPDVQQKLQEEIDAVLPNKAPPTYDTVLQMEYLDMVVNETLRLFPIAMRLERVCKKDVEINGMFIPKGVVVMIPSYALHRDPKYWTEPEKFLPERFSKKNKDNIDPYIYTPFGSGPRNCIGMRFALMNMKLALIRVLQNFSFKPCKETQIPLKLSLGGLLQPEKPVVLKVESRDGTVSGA
T3 sequence (P11712 whole entry): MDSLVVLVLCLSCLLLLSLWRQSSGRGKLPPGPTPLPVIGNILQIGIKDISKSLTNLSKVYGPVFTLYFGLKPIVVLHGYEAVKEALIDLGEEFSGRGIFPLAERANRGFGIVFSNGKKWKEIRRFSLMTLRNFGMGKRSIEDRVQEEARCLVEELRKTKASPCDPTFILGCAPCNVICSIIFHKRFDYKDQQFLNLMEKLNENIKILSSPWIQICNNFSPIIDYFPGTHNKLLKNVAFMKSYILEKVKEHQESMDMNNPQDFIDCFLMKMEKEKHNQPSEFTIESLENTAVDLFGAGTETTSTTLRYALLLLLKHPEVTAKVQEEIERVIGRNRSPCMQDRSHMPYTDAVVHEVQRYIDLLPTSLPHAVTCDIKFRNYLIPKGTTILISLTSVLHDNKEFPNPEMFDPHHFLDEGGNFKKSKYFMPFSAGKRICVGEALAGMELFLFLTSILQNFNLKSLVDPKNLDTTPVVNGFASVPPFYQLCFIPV
CYP2E1, sequence (P05181 whole entry): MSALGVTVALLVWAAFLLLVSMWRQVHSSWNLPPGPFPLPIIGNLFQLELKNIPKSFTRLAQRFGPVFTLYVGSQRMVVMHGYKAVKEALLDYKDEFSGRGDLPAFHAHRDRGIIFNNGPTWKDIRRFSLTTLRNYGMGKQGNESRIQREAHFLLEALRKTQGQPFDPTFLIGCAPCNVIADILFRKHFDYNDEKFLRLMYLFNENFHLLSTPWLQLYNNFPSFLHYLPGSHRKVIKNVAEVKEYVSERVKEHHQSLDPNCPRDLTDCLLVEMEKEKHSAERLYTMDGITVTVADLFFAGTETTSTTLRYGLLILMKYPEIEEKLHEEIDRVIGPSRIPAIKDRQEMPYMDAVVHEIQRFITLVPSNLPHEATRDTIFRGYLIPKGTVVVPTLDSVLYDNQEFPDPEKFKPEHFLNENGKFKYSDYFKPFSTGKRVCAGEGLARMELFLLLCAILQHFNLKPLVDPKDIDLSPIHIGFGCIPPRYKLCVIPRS

| SMILES | Ki [1] [nM] | Ki [2] [nM] | inhibition at 10 µM [3] [%] | inhibition at 10 µM [4] [%] | other results |
| --- | --- | --- | --- | --- | --- |
| CCCCOC(=O)NS(=O)(=O)c1sc(CC(C)C)cc1-c1ccc(CN2C(=O)CCC2=O)cc1 | > 10000 | > 10000 | – | – | – |
| CCCCOC(=O)NS(=O)(=O)c1sc(CC(C)C)cc1-c1ccc(C(=O)c2cccs2)cc1 | 18.8 | > 10000 | – | – | – |
| CCCCOC(=O)NS(=O)(=O)c1sc(CC(C)C)cc1-c1ccc(CN2C(=O)CN(C)C2=O)cc1 | 68.6 | > 10000 | 25 | 40 | – |
| CCCCOC(=O)NS(=O)(=O)c1sc(CC(C)C)cc1-c1ccc(CN2CCC(=O)CC2)cc1 | 16.1 | > 10000 | 51 | 71 | – |
| CCCCOC(=O)NS(=O)(=O)c1sc(CC(C)C)cc1-c1ccc(Cn2c(CC)nc3c(C)cc(C)nc32)cc1 | – | – | – | – | IC50 [5]: 1.1 nM |
| CCCCOC(=O)NS(=O)(=O)c1sc(CC(C)C)cc1-c1ccc(CN2CCCC2=O)cc1 | 3.5 | > 10000 | 28 | 24 | inhibition at 10 µM [6]: 33%; Activity [7]: inactive; Activity [8]: Toxic; inhibition at 10 µM [9]: 5%; inhibition at 10 µM [10]: 25%; Activity [11]: Non-toxic; Activity [12]: Active; Activity [13]: Active; inhibition at 10 µM [14]: 25% |
| CCCCOC(=O)NS(=O)(=O)c1sc(CC(C)C)cc1-c1ccc(Cn2cccn2)cc1 | 2.3 | > 10000 | 16 | 23 | inhibition at 10 µM [6]: 29%; inhibition at 10 µM [10]: 20%; inhibition at 10 µM [14]: 12% |
| CCCCOC(=O)NS(=O)(=O)c1sc(CC(C)C)cc1-c1ccc(Cc2ccsc2)cc1 | 175 | > 10000 | – | – | – |
| CCCCOC(=O)NS(=O)(=O)c1sc(CC(C)C)cc1-c1ccc(Cc2ncco2)cc1 | 3.9 | > 10000 | 57 | 83 | – |
| CCCCOC(=O)NS(=O)(=O)c1sc(CC(C)C)cc1-c1ccc(Cn2ccnc2)cc1 [BULOXIBUTID] | – | > 10000 | 82 | 94 | inhibition at 10 µM [6]: 40%; inhibition at 10 µM [15]: 82%; inhibition at 10 µM [16]: 63%; inhibition at 10 µM [14]: 67%; inhibition at 10 µM [17]: 94% |
| CCCCOC(=O)NS(=O)(=O)c1sc(CC(C)C)cc1-c1ccc(Cn2ncnn2)cc1 | 16 | > 10000 | – | – | – |
| CCCCOC(=O)NS(=O)(=O)c1sc(CC(C)C)cc1-c1ccc(C(=O)c2ncco2)cc1 | 13.8 | > 10000 | 36 | 75 | – |
| CCCCOC(=O)NS(=O)(=O)c1sc(CC(C)C)cc1-c1ccc(C(=O)c2ccnn2C)cc1 | 3.4 | > 10000 | – | – | – |
| CCCCOC(=O)NS(=O)(=O)c1sc(CC(C)C)cc1-c1ccc(Cn2cnccc2=O)cc1 | 108 | > 10000 | – | – | – |
| CCCCOC(=O)NS(=O)(=O)c1sc(CC(C)C)cc1-c1ccc(CN2CCSC2)cc1 | 280 | > 10000 | – | – | – |
| CCCCOC(=O)NS(=O)(=O)c1sc(CC(C)C)cc1-c1ccc(Cn2cnc(C)c2)cc1 | 17.6 | > 10000 | 44 | 37 | – |
| Cc1cc(Cn2cnc3c2C[C@@H](C(=O)O)N(C(=O)C(c2ccccc2)c2ccccc2)C3)ccc1N(C)C | – | > 10000 | – | – | – |
| CCCCOC(=O)NS(=O)(=O)c1sc(CC(C)C)cc1-c1ccc(Cn2cnnn2)cc1 | 49 | > 10000 | – | – | – |
| CCCCc1nc(Cl)c(CO)n1Cc1ccc(-c2ccccc2-c2nnn[nH]2)cc1 [LOSARTAN] | – | 12.1 | – | – | – |
| CCCCOC(=O)NS(=O)(=O)c1sc(CC(C)C)cc1-c1ccc(CN2CCN(C)C2=O)cc1 | 16.5 | > 10000 | 20 | 24 | – |
| CCCCOC(=O)NS(=O)(=O)c1sc(CC(C)C)cc1-c1ccc(C(=O)c2nccn2C)cc1 | 2.9 | > 10000 | 14 | 38 | inhibition at 10 µM [10]: 17%; inhibition at 10 µM [14]: 6% |
| CCCCOC(=O)NS(=O)(=O)c1sc(CC(C)C)cc1-c1ccc(CN2CCOCC2)cc1 | 280 | > 10000 | – | – | – |
| CCCCOC(=O)NS(=O)(=O)c1sc(CC(C)C)cc1-c1ccc(CN2C(=O)N(C)C(C)(C)C2=O)cc1 | 3.6 | > 10000 | 20 | 38 | – |
| CCCCOC(=O)NS(=O)(=O)c1sc(CC(C)C)cc1-c1ccc(Cn2cnc(C(F)(F)F)c2)cc1 | 7.3 | > 10000 | 71 | 31 | – |
| CCCCOC(=O)NS(=O)(=O)c1sc(CC(C)C)cc1-c1ccc(Cc2nnc(C(F)(F)F)o2)cc1 | 328 | > 10000 | – | – | – |
| CCCCOC(=O)NS(=O)(=O)c1sc(CC(C)C)cc1-c1ccc(C(=O)c2nccs2)cc1 | 18.6 | > 10000 | 16 | 92 | – |
| CCCCOC(=O)NS(=O)(=O)c1sc(CC(C)C)cc1-c1ccc(Cn2ccc(C(F)(F)F)n2)cc1 | 9.5 | > 10000 | 33 | 56 | – |
| CCCCOC(=O)NS(=O)(=O)c1sc(CC(C)C)cc1-c1ccc(Cc2nccs2)cc1 | 3.2 | > 10000 | 70 | 86 | – |

From ChEMBL document CHEMBL1165972, “Selective angiotensin II AT(2) receptor agonists with reduced CYP 450 inhibition” (Bioorg Med Chem, 2010)
